The results in this text go back to ChEMBL document CHEMBL4043093, “2-Oxo-3, 4-dihydropyrimido[4, 5-d]pyrimidinyl derivatives as new irreversible pan fibroblast growth factor receptor (FGFR) inhibitors” (Eur J Med Chem, 2017).

Each structure is given as a SMILES string.

Experiment [1] addresses BMP-2-inducible protein kinase (Homo sapiens) (UniProt Q9NSY1). The experiment is described as follows: Inhibition of wild-type human partial length BIKE (S34 to N329 residues) expressed in Escherichia coli BL21 assessed as residual activity at 1000 nM after 30 mins by Kinomescan method relative to control.
Experiment [2] deals with Eukaryotic translation initiation factor 2-alpha kinase 1 (Homo sapiens) (UniProt Q9BQI3). The experiment is described as follows: Inhibition of wild-type human partial length EIF2AK1 (Q147 to E603 residues) expressed in HEK293 cells assessed as residual activity at 1000 nM after 30 mins by Kinomescan method relative to control. It counts as cell-based.
Experiment [3] has as its system Receptor-type tyrosine-protein kinase FLT3 (Homo sapiens), P36888 [D835H]. The experiment is described as follows: Inhibition of human partial length FLT3 D835H mutant (V592 to Y969 residues) expressed in Escherichia coli BL21 assessed as residual activity at 1000 nM after 30 mins by Kinomescan method relative to control. Put shortly: (§1)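 KINOMEscan binding panel of 456 kinases, with the test compound at a single concentration of 1 µM. Read-out is Percent Control.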

The target of experiment [4] is Cyclin-G-associated kinase (Homo sapiens) (UniProt O14976). The experiment is described as follows: Inhibition of wild-type human partial length GAK (G13 to Y338 residues) expressed in Escherichia coli BL21 assessed as residual activity at 1000 nM after 30 mins by Kinomescan method relative to control.
In experiment [5] the target is Glycogen synthase kinase-3 alpha (Homo sapiens) (UniProt P49840). Kind of experiment: Inhibition of wild-type human full length GSK3A (M1 to S483 residues) expressed in Escherichia coli BL21 assessed as residual activity at 1000 nM after 30 mins by Kinomescan method relative to control. In a few lines: (§2)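 Single-concentration screen at 1 µM across a 456-kinase KINOMEscan panel. The read-out is Percent Control for each kinase.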

The target of experiment [6] is Serine/threonine-protein kinase haspin (Homo sapiens) (UniProt Q8TF76). Kind of experiment: Inhibition of wild-type human partial length HASPIN (I452 to K798 residues) expressed in HEK293 cells assessed as residual activity at 1000 nM after 30 mins by Kinomescan method relative to control. The class given is cell-based.
For experiment [7], the target named is Mitogen-activated protein kinase kinase kinase kinase 1 (Homo sapiens) (UniProt Q92918). The experiment is described as follows: Inhibition of wild-type human full length HPK1 (M1 to R799 residues) expressed in Escherichia coli BL21 assessed as residual activity at 1000 nM after 30 mins by Kinomescan method relative to control. In a few lines:
as §2

Experiment [8] addresses Insulin-like growth factor 1 receptor (Homo sapiens) (UniProt P08069). The experiment is described as follows: Inhibition of wild-type human partial length IGF1R (L972 to D1294 residues) expressed in Escherichia coli BL21 assessed as residual activity at 1000 nM after 30 mins by Kinomescan method relative to control.
The target of experiment [9] is Mitogen-activated protein kinase kinase kinase 13 (Homo sapiens) (UniProt O43283). Kind of experiment: Inhibition of wild-type human full length LZK (M1 to W966 residues) expressed in HEK293 cells assessed as residual activity at 1000 nM after 30 mins by Kinomescan method relative to control. It counts as cell-based. In a few lines:
as §2

Experiment [10] deals with Mitogen-activated protein kinase kinase kinase 2 (Homo sapiens) (UniProt Q9Y2U5). The experiment is described as follows: Inhibition of wild-type human partial length MAP3K2 (S315 to H619 residues) expressed in HEK293 cells assessed as residual activity at 1000 nM after 30 mins by Kinomescan method relative to control. The class given is cell-based.
Experiment [11] addresses Serine/threonine-protein kinase Nek10 (Homo sapiens) (UniProt Q6ZWH5). Kind of experiment: Inhibition of wild-type human partial length NEK10 (L488 to R809 residues) expressed in HEK293 cells assessed as residual activity at 1000 nM after 30 mins by Kinomescan method relative to control. It counts as cell-based.
Experiment [12] deals with Serine/threonine-protein kinase Nek9 (Homo sapiens) (UniProt Q8TD19). Kind of experiment: Inhibition of wild-type human partial length NEK9 (P32 to R328 residues) expressed in Escherichia coli BL21 assessed as residual activity at 1000 nM after 30 mins by Kinomescan method relative to control.
For experiment [13], the target named is Serine/threonine-protein kinase PAK 2 (Homo sapiens) (UniProt Q13177). Kind of experiment: Inhibition of wild-type human partial length PAK2 (P151 to R525 residues) expressed in Escherichia coli BL21 assessed as residual activity at 1000 nM after 30 mins by Kinomescan method relative to control.
The target of experiment [14] is Serine/threonine-protein kinase PAK 4 (Homo sapiens) (UniProt O96013). Kind of experiment: Inhibition of wild-type human partial length PAK4 (Q144 to R438 residues) expressed in Escherichia coli BL21 assessed as residual activity at 1000 nM after 30 mins by Kinomescan method relative to control.
The target of experiment [15] is Serine/threonine-protein kinase PAK 5 (Homo sapiens) (UniProt Q9P286). Kind of experiment: Inhibition of wild-type human partial length PAK7 (Y400 to H719 residues) expressed in Escherichia coli BL21 assessed as residual activity at 1000 nM after 30 mins by Kinomescan method relative to control.
Experiment [16] addresses Phosphorylase b kinase gamma catalytic chain, skeletal muscle/heart isoform (Homo sapiens) (UniProt Q16816). The experiment is described as follows: Inhibition of wild-type human full length PHKG1 (M1 to Y387 residues) expressed in Escherichia coli BL21 assessed as residual activity at 1000 nM after 30 mins by Kinomescan method relative to control. Put shortly: as §2
Experiment [17] concerns Phosphatidylinositol 4,5-bisphosphate 3-kinase catalytic subunit alpha isoform (Homo sapiens), P42336 [H1047L]. Kind of experiment: Inhibition of human partial length PIK3CA H1047L mutant (R108 to N1068 residues) expressed in HEK293 cells assessed as residual activity at 1000 nM after 30 mins by Kinomescan method relative to control. The class given is cell-based. Put shortly:
as §1

Experiment [18] addresses Protein kinase C delta type (Homo sapiens) (UniProt Q05655). The experiment is described as follows: Inhibition of wild-type human partial length PRKCD (Q328 to D676 residues) expressed in Escherichia coli BL21 assessed as residual activity at 1000 nM after 30 mins by Kinomescan method relative to control.
In experiment [19] the target is Serine/threonine-protein kinase SBK1 (Homo sapiens) (UniProt Q52WX2). The experiment is described as follows: Inhibition of wild-type human partial length SBK1 (P23 to P348 residues) expressed in HEK293 cells assessed as residual activity at 1000 nM after 30 mins by Kinomescan method relative to control. It counts as cell-based.
The target in experiment [20] is Serine/threonine-protein kinase TBK1 (Homo sapiens) (UniProt Q9UHD2). The experiment is described as follows: Inhibition of wild-type human full length TBK1 (M1 to L729 residues) expressed in HEK293 cells assessed as residual activity at 1000 nM after 30 mins by Kinomescan method relative to control. It counts as cell-based.
The target in experiment [21] is Angiopoietin-1 receptor (Homo sapiens) (UniProt Q02763). Kind of experiment: Inhibition of wild-type human partial length TIE2 (N804 to T1112 residues) expressed in Escherichia coli BL21 assessed as residual activity at 1000 nM after 30 mins by Kinomescan method relative to control.
Experiment [22] has as its target Serine/threonine-protein kinase ULK1 (Homo sapiens) (UniProt O75385). Kind of experiment: Inhibition of wild-type human partial length ULK1 (M1 to T309 residues) expressed in HEK293 cells assessed as residual activity at 1000 nM after 30 mins by Kinomescan method relative to control. The class given is cell-based.

Chain of Mitogen-activated protein kinase kinase kinase 2 (Homo sapiens) (Q9Y2U5 whole entry, the tested form may be a part): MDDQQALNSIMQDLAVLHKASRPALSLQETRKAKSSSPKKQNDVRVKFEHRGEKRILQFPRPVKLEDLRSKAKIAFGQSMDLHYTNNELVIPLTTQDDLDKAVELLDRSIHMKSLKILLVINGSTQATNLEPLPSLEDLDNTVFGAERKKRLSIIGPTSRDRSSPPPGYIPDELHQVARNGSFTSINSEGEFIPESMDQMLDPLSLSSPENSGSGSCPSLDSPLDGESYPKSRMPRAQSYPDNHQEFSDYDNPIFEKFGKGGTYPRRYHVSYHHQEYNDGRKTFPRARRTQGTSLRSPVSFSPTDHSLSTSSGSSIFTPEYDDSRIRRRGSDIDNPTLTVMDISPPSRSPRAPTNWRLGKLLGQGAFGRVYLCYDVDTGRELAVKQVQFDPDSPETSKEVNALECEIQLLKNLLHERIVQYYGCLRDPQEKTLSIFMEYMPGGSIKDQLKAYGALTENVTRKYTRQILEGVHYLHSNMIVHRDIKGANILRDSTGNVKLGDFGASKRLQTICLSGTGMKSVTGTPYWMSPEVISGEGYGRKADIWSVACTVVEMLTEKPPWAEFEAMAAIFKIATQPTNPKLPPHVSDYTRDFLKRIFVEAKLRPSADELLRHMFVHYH
Chain of Serine/threonine-protein kinase Nek10 (Homo sapiens) (Q6ZWH5 whole entry, the tested form may be a part): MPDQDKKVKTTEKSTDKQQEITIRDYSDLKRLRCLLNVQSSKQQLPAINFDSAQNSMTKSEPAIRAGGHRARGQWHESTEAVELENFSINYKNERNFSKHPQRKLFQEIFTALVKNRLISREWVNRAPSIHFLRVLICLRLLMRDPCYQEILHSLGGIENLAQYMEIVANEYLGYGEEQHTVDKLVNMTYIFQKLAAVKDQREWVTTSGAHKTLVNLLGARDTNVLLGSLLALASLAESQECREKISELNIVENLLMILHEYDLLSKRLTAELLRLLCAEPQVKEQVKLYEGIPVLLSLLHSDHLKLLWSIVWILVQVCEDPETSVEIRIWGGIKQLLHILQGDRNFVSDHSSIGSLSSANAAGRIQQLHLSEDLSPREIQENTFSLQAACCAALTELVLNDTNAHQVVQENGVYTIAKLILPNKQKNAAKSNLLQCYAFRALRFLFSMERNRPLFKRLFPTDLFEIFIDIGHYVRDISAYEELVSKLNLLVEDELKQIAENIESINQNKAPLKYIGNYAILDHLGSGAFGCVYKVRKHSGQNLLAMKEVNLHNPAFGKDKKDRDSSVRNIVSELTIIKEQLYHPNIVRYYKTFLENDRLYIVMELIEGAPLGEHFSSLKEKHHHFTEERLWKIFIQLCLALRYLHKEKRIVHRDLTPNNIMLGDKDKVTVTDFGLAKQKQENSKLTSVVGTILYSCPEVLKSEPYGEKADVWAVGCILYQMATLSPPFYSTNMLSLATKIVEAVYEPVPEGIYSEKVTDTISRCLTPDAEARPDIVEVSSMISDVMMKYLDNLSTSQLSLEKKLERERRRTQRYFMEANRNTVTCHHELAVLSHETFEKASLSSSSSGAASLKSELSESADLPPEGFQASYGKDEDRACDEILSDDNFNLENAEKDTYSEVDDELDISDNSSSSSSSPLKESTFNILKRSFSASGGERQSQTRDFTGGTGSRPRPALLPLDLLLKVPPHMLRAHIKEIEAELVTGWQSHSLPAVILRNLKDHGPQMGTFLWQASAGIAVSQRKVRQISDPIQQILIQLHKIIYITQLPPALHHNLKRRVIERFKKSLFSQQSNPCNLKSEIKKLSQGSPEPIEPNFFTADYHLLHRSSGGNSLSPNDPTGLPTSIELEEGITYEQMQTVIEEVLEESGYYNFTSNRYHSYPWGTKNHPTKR
Chain of Mitogen-activated protein kinase kinase kinase kinase 1 (Homo sapiens) (Q92918 whole entry, looked up, the tested form may be a part): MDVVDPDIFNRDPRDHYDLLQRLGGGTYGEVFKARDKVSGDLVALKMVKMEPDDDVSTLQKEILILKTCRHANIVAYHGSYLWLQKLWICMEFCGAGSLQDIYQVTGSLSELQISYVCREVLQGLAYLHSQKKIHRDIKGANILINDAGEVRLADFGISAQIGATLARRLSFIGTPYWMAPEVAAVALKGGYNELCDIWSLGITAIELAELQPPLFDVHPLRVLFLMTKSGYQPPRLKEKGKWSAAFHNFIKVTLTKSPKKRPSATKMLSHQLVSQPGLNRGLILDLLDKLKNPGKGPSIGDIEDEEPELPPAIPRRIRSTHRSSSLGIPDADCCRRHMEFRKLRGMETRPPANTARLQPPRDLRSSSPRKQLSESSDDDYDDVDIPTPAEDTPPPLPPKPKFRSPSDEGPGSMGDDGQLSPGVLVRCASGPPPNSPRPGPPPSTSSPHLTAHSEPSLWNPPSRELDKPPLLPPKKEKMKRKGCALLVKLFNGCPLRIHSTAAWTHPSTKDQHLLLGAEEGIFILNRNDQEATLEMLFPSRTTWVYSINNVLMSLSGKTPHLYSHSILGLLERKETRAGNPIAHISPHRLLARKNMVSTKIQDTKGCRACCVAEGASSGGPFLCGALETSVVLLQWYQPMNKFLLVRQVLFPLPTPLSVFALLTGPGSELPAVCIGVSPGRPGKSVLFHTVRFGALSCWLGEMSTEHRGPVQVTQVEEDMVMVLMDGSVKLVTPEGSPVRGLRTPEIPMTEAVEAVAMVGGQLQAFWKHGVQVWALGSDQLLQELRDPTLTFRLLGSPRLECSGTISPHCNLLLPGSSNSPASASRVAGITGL
Chain of Serine/threonine-protein kinase haspin (Homo sapiens) (Q8TF76 whole entry, the tested form may be a part): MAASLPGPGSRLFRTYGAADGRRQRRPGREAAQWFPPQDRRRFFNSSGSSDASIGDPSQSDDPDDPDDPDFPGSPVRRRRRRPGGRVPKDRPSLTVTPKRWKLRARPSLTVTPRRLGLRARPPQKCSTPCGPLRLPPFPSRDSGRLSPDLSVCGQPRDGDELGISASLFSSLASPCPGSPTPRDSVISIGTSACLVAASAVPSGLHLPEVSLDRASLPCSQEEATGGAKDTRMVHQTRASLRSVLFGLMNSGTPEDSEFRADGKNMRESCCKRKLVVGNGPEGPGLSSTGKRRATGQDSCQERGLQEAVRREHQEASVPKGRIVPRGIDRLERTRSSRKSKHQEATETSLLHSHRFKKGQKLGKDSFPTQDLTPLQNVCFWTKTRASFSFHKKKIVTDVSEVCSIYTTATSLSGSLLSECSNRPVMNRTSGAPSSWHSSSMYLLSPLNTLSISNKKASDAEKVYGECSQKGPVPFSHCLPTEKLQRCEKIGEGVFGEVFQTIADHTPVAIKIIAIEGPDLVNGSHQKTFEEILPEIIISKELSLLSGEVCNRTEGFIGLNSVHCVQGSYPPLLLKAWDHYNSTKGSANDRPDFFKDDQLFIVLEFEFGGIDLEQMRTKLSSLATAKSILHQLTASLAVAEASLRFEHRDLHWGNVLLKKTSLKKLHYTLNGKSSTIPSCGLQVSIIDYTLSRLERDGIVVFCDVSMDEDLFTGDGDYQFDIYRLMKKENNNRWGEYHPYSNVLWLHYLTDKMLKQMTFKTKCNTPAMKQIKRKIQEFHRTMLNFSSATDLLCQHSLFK
Chain of Phosphorylase b kinase gamma catalytic chain, skeletal muscle/heart isoform (Homo sapiens) (Q16816 whole entry, looked up, the tested form may be a part, canonical isoform): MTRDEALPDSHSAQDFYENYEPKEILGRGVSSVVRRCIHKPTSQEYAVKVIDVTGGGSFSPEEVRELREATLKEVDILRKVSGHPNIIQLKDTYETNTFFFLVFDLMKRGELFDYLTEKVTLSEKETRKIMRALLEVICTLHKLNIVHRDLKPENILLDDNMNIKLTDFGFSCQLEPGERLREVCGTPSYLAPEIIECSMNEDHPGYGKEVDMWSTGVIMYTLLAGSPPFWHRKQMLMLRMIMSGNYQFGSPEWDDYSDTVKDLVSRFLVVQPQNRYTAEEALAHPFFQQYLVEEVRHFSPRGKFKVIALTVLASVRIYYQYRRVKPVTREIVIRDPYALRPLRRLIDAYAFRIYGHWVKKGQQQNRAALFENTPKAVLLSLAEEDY
Chain of Phosphatidylinositol 4,5-bisphosphate 3-kinase catalytic subunit alpha isoform (Homo sapiens), P42336 [H1047L] (P42336 whole entry H1047L, the tested form may be a part, canonical isoform): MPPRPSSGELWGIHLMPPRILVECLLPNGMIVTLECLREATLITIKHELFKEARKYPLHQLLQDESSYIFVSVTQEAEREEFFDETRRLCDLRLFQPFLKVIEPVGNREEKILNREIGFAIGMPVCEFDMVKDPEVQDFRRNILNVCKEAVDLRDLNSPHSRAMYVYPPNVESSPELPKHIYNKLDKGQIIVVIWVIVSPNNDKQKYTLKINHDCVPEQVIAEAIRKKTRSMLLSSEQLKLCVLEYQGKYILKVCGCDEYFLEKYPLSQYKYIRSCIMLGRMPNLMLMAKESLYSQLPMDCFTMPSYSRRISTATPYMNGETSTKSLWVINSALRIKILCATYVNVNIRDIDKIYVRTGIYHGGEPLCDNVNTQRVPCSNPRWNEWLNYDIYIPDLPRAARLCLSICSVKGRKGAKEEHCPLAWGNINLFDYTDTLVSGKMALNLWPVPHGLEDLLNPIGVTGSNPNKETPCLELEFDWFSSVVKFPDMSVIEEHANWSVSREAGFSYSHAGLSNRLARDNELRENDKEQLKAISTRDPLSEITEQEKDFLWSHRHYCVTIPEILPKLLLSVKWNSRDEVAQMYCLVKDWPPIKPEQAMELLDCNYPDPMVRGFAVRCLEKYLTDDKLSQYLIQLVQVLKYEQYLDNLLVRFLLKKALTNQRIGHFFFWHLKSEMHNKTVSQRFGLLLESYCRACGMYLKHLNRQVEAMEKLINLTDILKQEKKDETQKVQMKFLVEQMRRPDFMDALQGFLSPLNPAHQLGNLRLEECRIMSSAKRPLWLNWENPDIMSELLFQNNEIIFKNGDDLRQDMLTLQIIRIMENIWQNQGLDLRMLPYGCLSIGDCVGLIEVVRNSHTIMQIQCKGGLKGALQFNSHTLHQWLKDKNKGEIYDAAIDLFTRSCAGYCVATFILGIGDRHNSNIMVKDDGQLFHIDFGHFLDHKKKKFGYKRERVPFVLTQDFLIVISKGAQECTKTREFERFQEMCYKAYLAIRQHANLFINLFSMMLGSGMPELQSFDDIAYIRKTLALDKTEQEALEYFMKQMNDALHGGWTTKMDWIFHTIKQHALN

Turning to `COc1cc(OC)c(Cl)c(N2Cc3cnc(Nc4ccc(F)cc4)nc3N(C3CCN(C(=O)/C=C/CN(C)C)CC3)C2=O)c1Cl`, the Activity amounted to 100% in experiment [1]; 100% in experiment [2]; 100% in [3]; 96% in [4]; 100% in experiment [5]; 61% in experiment [6]. Moreover, the Activity was 32% in experiment [7]; 83% in experiment [8]; 100% in experiment [9]; 0.8% in experiment [10]; 86% in experiment [11]; 100% in experiment [12]. The Activity in experiment [13] is 100%; in experiment [14] it was 100%; in [15], 88%; in experiment [16], 92%; in [17], 100%; in [18], 93%. Further, the Activity in experiment [19] came to 90%; in experiment [20], 92%; in experiment [21] it was 26%; in experiment [22], 89%.
